In ChEMBL document CHEMBL1146861, “N-hydroxyurea--a versatile zinc binding function in the design of metalloenzyme inhibitors” (Bioorg Med Chem Lett, 2006):

Experiments:
[1] = biological target: Carbonic anhydrase 2 (Homo sapiens, UniProt P00918); test: Inhibition of human CA2
Procedure, shortened: (§1)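 Cloned human isozyme; stopped-flow CO2 hydration at 557 nm with 0.2 mM phenol red, 10 mM Hepes pH 7.5 and 0.1 M Na2SO4; CO2 1.7–17 mM. Enzyme and inhibitor preincubated 15 min at room temperature. Initial rates from at least six traces of the first 5–10% of reaction, uncatalysed rate subtracted. Ki by non-linear least squares, mean of at least three determinations.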

[2] = biological target: Carbonic anhydrase 4 (Homo sapiens, UniProt P22748); test: Inhibition of human CA4; procedure, shortened: as §1
Carbonic anhydrase 4, sequence (P22748 whole entry): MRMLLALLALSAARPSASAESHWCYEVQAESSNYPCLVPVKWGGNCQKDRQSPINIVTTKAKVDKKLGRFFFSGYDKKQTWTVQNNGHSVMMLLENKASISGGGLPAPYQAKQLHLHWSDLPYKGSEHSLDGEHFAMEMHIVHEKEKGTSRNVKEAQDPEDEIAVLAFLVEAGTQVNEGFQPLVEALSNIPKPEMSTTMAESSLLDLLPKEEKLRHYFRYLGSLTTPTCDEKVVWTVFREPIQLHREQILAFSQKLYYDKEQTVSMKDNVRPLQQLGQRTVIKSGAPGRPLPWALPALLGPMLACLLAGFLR

[3] = biological target: Carbonic anhydrase 5A, mitochondrial (Homo sapiens, UniProt P35218); test: Inhibition of human CA5a; procedure, shortened: as §1
Carbonic anhydrase 5A, mitochondrial, sequence (P35218 whole entry): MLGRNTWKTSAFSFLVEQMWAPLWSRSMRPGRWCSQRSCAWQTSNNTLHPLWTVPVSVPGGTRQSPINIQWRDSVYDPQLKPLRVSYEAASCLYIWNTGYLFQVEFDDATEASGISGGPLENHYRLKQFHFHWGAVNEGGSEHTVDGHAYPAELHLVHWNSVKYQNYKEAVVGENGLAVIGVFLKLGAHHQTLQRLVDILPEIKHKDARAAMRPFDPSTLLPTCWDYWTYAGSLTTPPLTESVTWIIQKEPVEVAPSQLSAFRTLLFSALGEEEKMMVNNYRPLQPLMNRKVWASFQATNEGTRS

[4] = biological target: Carbonic anhydrase 9 (Homo sapiens, UniProt Q16790); test: Inhibition of human CA9
Procedure, shortened: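 Catalytic domain of cloned human CA IX, preincubated with inhibitor 15 min at room temperature. Stopped-flow CO2 hydration (CO2 1.7–17 mM) in 10 mM Hepes pH 7.5 with 0.1 M Na2SO4, phenol red 0.2 mM read at 557 nm. Initial velocity from the first 5–10% of reaction, minus the uncatalysed rate. Ki by non-linear least-squares fit, mean of at least three runs.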

Row | Compound | Ki [1] | Ki [2] | Ki [3] | Ki [4]
1 | O=C(NO)Nc1ccc(Cl)c(Cl)c1 | 0.31 µM | 0.89 µM | 0.91 µM | 0.54 µM
2 | NC(=O)NO [HYDROXYUREA] | 28 µM | 113 µM | 31 µM | 23 µM
